ChEMBL document CHEMBL4842360, “Discovery of a Bicyclic Peptidyl Pan-Ras Inhibitor” (J Med Chem, 2021)
Active and inactive are the calls of the source. No cut-off for these calls is given here. Numbered stars: 1 amine (or outer) side, 2 acyl side, 3 side chain; on linkers, the order of the positions; unused ones are H or OH. Bridge positions count the residues as written; N and C are the ends. Square brackets hold non-standard residues; d marks the D form. Peptide text beside a SMILES is read from it. Trimesoyl = O=C(c1cc(C(=O)[*:2])cc(C(=O)[*:3])c1)[*:1]; d2Nal = N[C@H](Cc1ccc2ccccc2c1)C(=O)O; Phg = N[C@H](C(=O)O)c1ccccc1; Orn = NCCC[C@H](N)C(=O)O; Dap = NC[C@H](N)C(=O)O

Columns and labels:
NCI-H358 [1] = assay: Induction of apoptosis in human NCI-H358 cells assessed as necrotic cells at 10 uM incubated for 24 hrs by Alexa Fluor 488 annexin V/propidium iodide staining based assay (reference value: 0.699%); type: functional
NCI-H358 [2] = assay: Induction of apoptosis in human NCI-H358 cells assessed as early apoptotic cells at 1 uM incubated for 24 hrs by Alexa Fluor 488 annexin V/propidium iodide staining based assay (reference value: 3.05%); type: functional
NCI-H358 [3] = assay: Induction of apoptosis in human NCI-H358 cells assessed as early apoptotic cells at 10 uM incubated for 24 hrs by Alexa Fluor 488 annexin V/propidium iodide staining based assay (reference value: 3.05%); type: functional
A549 [4] = assay: Antitumor activity against human A549 cells xenografted in mouse assessed as reduction in ERK phosphorylation at 1 to 5 mg/kg, iv administered for 9 days measured every other day by immunohistochemical staining method; type: functional, organism-based; conditions: dose 1-5 mg/kg, time 9.0 day
[5] = Drug distribution in human NCI-H358 cells assessed as fluorescent puncta in cytoplasmic region at 5 uM incubated for 2 hrs by live-cell confocal microscopy; type: ADME, cell-based; conditions: nci-h358, 2 h
Outline: (§1)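 HeLa, H358 or A549 cells treated with 5 μM fluorescein-labeled peptide for 2 h, then imaged by live-cell confocal microscopy for intracellular fluorescence pattern.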

[6] = Drug localization in human HeLa cells assessed as mean fluorescence intensity at 5 uM incubated for 2 hrs in presence of 1% FBS by flow cytometry relative to CPP12; type: ADME, cell-based
Outline: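 HeLa cells treated with 5 μM fluorescein-labeled peptide and analysed by flow cytometry. Mean fluorescence intensity expressed relative to FITC-labeled CPP12 (100%).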

NIH3T3 = assay: Cytotoxicity against mouse NIH3T3 cells incubated for 96 hrs by CellTiter-Glo2 assay; type: cell-based; conditions: NIH3T3, 96 h
Outline: (§2)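 Cells plated at 5,000/well, grown overnight, then exposed to serially diluted peptide (0–40 μM) in medium with 10% FBS for 96 h at 37 °C, 5% CO2. Viability read by CellTiter-Glo 2.0 luminescence after 15 min at RT.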

DLD-1 = assay: Antiproliferative activity against human DLD-1 cells harboring KRAS G13D mutant incubated for 96 hrs by CellTiter-Glo2 assay; type: functional, cell-based; conditions: DLD-1, 96 h; outline: as §2
[7] = Drug distribution in human HeLa cells assessed as fluorescent puncta in cytoplasmic region at 5 uM incubated for 2 hrs by live-cell confocal microscopy; type: ADME, cell-based; outline: as §1
HEK-293T = assay: Cytotoxicity against HEK293T cells incubated for 96 hrs by CellTiter-Glo2 assay; type: cell-based; conditions: Homo sapiens; outline: as §2
NCI-H358 [8] = assay: Induction of apoptosis in human NCI-H358 cells assessed as necrotic cells at 1 uM incubated for 24 hrs by Alexa Fluor 488 annexin V/propidium iodide staining based assay (reference value: 0.699%); type: functional
A549 [9] = assay: Antitumor activity against human A549 cells xenografted in mouse assessed as average tumor volume at 1 mg/kg, iv administered for 9 days measured every other day (reference value: 100 mm3); type: functional; conditions: time 9 day
Outline: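 Nude mice given ~1.5 million A549 cells subcutaneously. Once tumors reached ~40 mm3, groups of n = 6 received peptide at 1 or 5 mg/kg/day or PBS vehicle by tail-vein injection for 9 days. Tumor volume was tracked, and tumors were weighed at harvest.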

[10] = target: T1, Tyrosine-protein phosphatase non-receptor type 1 (Homo sapiens) (UniProt P18031); assay: Binding affinity to PTP1B (unknown origin)
T1 sequence (whole entry): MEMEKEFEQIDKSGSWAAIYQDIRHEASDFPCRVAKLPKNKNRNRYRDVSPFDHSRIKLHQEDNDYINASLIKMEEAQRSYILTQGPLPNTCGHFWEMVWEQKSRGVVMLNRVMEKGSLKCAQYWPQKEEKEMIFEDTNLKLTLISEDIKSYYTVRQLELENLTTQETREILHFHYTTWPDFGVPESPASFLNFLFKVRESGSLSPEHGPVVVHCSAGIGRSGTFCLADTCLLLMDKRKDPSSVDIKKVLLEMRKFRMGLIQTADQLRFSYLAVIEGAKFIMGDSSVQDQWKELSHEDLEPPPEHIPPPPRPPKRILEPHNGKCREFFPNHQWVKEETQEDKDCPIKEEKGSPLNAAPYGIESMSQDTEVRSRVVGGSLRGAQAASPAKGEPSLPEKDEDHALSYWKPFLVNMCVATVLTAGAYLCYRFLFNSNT
Outline: (§3)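 Fluorescein-labeled peptide (100 nM) incubated 1 h at RT with varying concentrations of control protein (BSA, GST-RBD, PNP, PTP1B or MDM2). KD derived from fluorescence polarization titration curves.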

[11] = Drug distribution in human A549 cells assessed as accumulation in plasma membrane at 5 uM incubated for 2 hrs by live-cell confocal microscopy; type: ADME, cell membranes; conditions: a549, 2 h; outline: as §1
A549 [12] = assay: Antiproliferative activity against human A549 cells harboring KRAS G12S mutant incubated for 96 hrs by CellTiter-Glo2 assay; type: functional, cell-based; conditions: A549, 96 h; outline: as §2
NCI-H358 [13] = assay: Induction of apoptosis in human NCI-H358 cells assessed as early apoptotic cells at 5 uM incubated for 24 hrs by Alexa Fluor 488 annexin V/propidium iodide staining based assay (reference value: 3.05%); type: functional
NCI-H358 [14] = assay: Induction of apoptosis in human NCI-H358 cells assessed as live cells at 5 uM incubated for 24 hrs by Alexa Fluor 488 annexin V/propidium iodide staining based assay (reference value: 87%); type: functional
NCI-H358 [15] = assay: Induction of apoptosis in human NCI-H358 cells assessed as live cells at 10 uM incubated for 24 hrs by Alexa Fluor 488 annexin V/propidium iodide staining based assay (reference value: 87%); type: functional
[16] = Drug distribution in human NCI-H358 cells assessed as accumulation in plasma membrane at 5 uM incubated for 2 hrs by live-cell confocal microscopy; type: ADME, cell membranes; conditions: nci-h358, 2 h; outline: as §1
NCI-H358 [17] = assay: Induction of apoptosis in human NCI-H358 cells assessed as late apoptotic cells at 1 uM incubated for 24 hrs by Alexa Fluor 488 annexin V/propidium iodide staining based assay (reference value: […]); type: functional
NCI-H358 [18] = assay: Antitumor activity against human NCI-H358 cells xenografted in mouse assessed as suppression of tumor growth at 5 mg/kg, iv administered for 9 days measured every other day; type: functional, organism-based; conditions: time 9.0 day
Outline: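 H358 xenograft in mice; peptide given daily at 5 mg/kg i.v. for 9 days, with tumor growth followed over that period.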

[19] = target: E3 ubiquitin-protein ligase Mdm2 (Homo sapiens) (UniProt Q00987); assay: Binding affinity to MDM2 (unknown origin); outline: as §3
[20] = Antiproliferative activity against human NCI-H1915 cells harboring HRas Q61L mutant incubated for 96 hrs by CellTiter-Glo2 assay; type: functional, cell-based; conditions: NCI-H1915, Lung; outline: as §2
Homo sapiens = species: Homo sapiens; assay: Binding affinity to glutathione-S-transferase (unknown origin); outline: as §3
[21] = Drug distribution in human HeLa cells assessed as diffuse fluorescence throughout the entire cell volume at 5 uM incubated for 2 hrs by live-cell confocal microscopy; type: ADME, cell-based; outline: as §1
NCI-H358 [22] = assay: Induction of membrane disruption in human H358 cells assessed as LDH release up to 20 uM incubated for 45 mins by absorbance method; type: functional, cell-based; conditions: dose microM <=20, time […]
[23] = Drug distribution in human A549 cells assessed as diffuse fluorescence throughout the entire cell volume at 5 uM incubated for 2 hrs by live-cell confocal microscopy; type: ADME, cell-based; conditions: a549, 2 h; outline: as §1

E3 ubiquitin-protein ligase Mdm2 (Homo sapiens), sequence (Q00987 whole entry, looked up): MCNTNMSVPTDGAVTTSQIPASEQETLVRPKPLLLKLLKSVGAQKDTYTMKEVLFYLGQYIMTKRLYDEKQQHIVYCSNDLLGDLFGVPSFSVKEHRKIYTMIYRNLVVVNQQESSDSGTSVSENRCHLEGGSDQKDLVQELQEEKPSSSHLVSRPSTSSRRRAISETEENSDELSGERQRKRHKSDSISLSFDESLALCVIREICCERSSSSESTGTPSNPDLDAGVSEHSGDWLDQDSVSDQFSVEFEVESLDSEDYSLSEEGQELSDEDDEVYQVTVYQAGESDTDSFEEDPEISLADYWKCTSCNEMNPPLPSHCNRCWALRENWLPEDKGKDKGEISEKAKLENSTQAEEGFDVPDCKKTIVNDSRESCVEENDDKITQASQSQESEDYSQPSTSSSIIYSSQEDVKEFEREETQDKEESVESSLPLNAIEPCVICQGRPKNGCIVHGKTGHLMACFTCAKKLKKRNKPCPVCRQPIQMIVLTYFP

Which results are given for `C[C@@H](NC(=O)[C@H](Cc1ccccc1)NC(=O)[C@@H](CCCNC(=N)N)NC(=O)[C@H](CCCN)NC(=O)[C@@H]1CNC(=O)c2cc3cc(c2)C(=O)N[C@H](Cc2ccc4ccccc4c2)C(=O)N[C@@H](CO)C(=O)N[C@@H](CC(N)=O)C(=O)N[C@H](Cc2ccc4ccccc4c2)C(=O)N[C@@H](c2ccccc2)C(=O)N[C@@H](CCCCNC3=O)C(=O)N[C@H](Cc2ccccc2)C(=O)N[C@@H](CCC(N)=O)C(=O)N[C@H](CCCNC(=N)N)C(=O)N[C@@H](CCCNC(=N)N)C(=O)N1)C(N)=O` ([d2Nal]SN[d2Nal][Phg]K[dF]Q[dR]R[Dap][Orn][dR]F[dA]-NH2; linker N-6-11 via Trimesoyl)?
Activity (NCI-H358 [1]): 0.493%; Activity (NCI-H358 [2]): 3.13%; Activity (NCI-H358 [3]): 4.11%; Activity (A549 [4]): Active; Drug uptake [5]: Active; Drug uptake [6]: 226%; EC50 (NIH3T3): ≥ 20 µM; EC50 (DLD-1): 4.9 µM; Drug uptake [7]: Active; EC50 (HEK-293T): ≥ 20 µM; Activity (NCI-H358 [8]): 0.226%; Activity (A549 [9]): 50 mm3; Activity [10]: inactive; Drug uptake [11]: Active; EC50 (A549 [12]): 0.5 µM; Activity (NCI-H358 [13]): 14.7%; Activity (NCI-H358 [14]): 55.1%; Activity (NCI-H358 [15]): 15.4%; Drug uptake [16]: Active; Activity (NCI-H358 [17]): 8.91%; Activity (NCI-H358 [18]): Active; Activity [19]: inactive; EC50 [20]: 6.8 µM; Activity (Homo sapiens): inactive; Drug uptake [21]: Active; Activity (NCI-H358 [22]): inactive; Drug uptake [23]: Active
